# Results from publication PMC4467585 (Journal of Thoracic Oncology, 2015).
# Like-named read-outs stand apart in the source and are kept apart here.
# Experiments:
# InsR = settings: enzyme panel; cited from earlier work
# ALK [1] = settings: more potent; cited from earlier work
# [2] = ASCEND-1; cited from earlier work
# ALK-rearranged NSCLC [3] = format: in vivo, human; settings: for Duration of response to ceritinib: previously treated with alectinib
# How it was run: (§1)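 Investigators assessed response by RECIST v1.1 using CT or MRI at baseline, then day 1 of every odd cycle (−3 to +14 days), excluding cycle 1 day 1. NSCLC patients also had brain MRI or head CT. Oral test compound was given once daily in 21-day cycles. Expansion patients were pooled with escalation patients at the same dose. ORR was reported with exact Clopper–Pearson 95% CI; data cutoff July 4, 2014.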
# ALK [4] = settings: cellular level; cited from earlier work
# ALK-rearranged tumors = experiment: Phase I study: tumor response, all patients incl. IMT; format: in vivo, human; settings: 11 of 20, 300 to 750 mg
# How it was run: as §1
# [5] = Phase I study: single- and multiple-dose plasma pharmacokinetics; format: in vivo, human
# ALK [6] = settings: enzyme-based assays; cited from earlier work
# [7] = system: EML4-ALK xenograft models of NSCLC; settings: including those exhibiting crizotinib resistance; cited from earlier work
# ALK-rearranged NSCLC [8] = settings: ASCEND-1, cited from earlier work; for PFS: 750 mg once daily
# c-MET = settings: unlike crizotinib; cited from earlier work
# IGF-1R = settings: enzyme panel; cited from earlier work
# STK22D = settings: enzyme panel; cited from earlier work
# [9] = ASCEND-1, cited from earlier work
# [10] = system: alectinib-resistant tumor; settings: patient who had progressed on alectinib; cited from earlier work
# [11] = Phase I study: DLTs, MTD and adverse events; format: in vivo, human; settings: for Dose-limiting toxicity: one patient
# How it was run: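 Adult Japanese patients with ALK-rearranged advanced tumors, progressed on standard therapy. Oral test compound: single dose in a 3-day PK run-in, then once daily in continuous 21-day cycles, 300–750 mg. Cohorts of 3–6 escalated by Bayesian logistic regression model with overdose control (<25% posterior DLT probability in ≥33–≤100% interval). DLTs assessed over cycle 1 including run-in; AEs graded CTCAE v4.03; data cutoff July 4, 2014.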
# [12] = cited from earlier work
# [13] = PK run-in, ln(parameter) = exponent × ln(dose) + constant, 300 to 750 mg
smiles,measurement,setting,value
"Cc1cc(Nc2ncc(Cl)c(Nc3ccccc3S(=O)(=O)C(C)C)n2)c(OC(C)C)cc1C1CCNCC1 [Ceritinib, 5-chloro-N2-(2-isopropoxy-5-methyl-4-(piperidin-4-yl)phenyl)-N4-(2-(isopropylsulfonyl)phenyl)pyrimidine-2,4-diamine]",IC50,InsR,7 nM
same,Potency compared with crizotinib in inhibiting ALK,ALK [1],20 fold
same,Increase in exposure in Asian patients compared with non-Asian patients,[2],< 30%
same,"Partial response, patients",ALK-rearranged NSCLC [3]; ALKi-naive NSCLC patients,two of four
same,"Partial response, patients",ALK-rearranged NSCLC [3]; alectinib-pretreated NSCLC patients,two of four
same,"Partial response, patients",ALK-rearranged NSCLC [3]; crizotinib-pretreated NSCLC patients,five of nine
same,PR among patients previously treated with ALK inhibitors,ALK-rearranged NSCLC [3]; eight of 15 NSCLC patients,53%
same,Patients with a reduction in the size of target lesions,ALK-rearranged NSCLC [3]; of the 16 evaluable NSCLC patients,15 patients
same,Disease control rate,"ALK-rearranged NSCLC [3]; patients with NSCLC across all dose groups, 13 of 19",68%
same,Overall response rate,ALK-rearranged tumors,55%
same,"Exponent of power model, AUC0–24 versus dose",[5]; [13],1.04
same,"Exponent of power model, Cmax versus dose",[5]; [13],0.909
same,half-life,"[5]; human, plasma, oral",22 to 33 h
same,Tmax,"[5]; human, plasma, oral, Median Tmax, across the tested doses and profile days",2 to 7 h
same,Exposure numerically higher compared with Asian patients in ASCEND-1,[5]; n = 3,< 30%
same,Antitumor activity in xenograft models,[7],marked antitumor activity
same,PFS,ALK-rearranged NSCLC [8]; ALK inhibitor naive (n = 83),18.4 months
same,PFS,ALK-rearranged NSCLC [8]; previously treated with crizotinib (n = 163),6.9 months
same,ORR,ALK-rearranged NSCLC [8]; ALK inhibitor naive,72.3%
same,ORR,ALK-rearranged NSCLC [8]; all patients (n = 246),61.8%
same,ORR,ALK-rearranged NSCLC [8]; previously treated with crizotinib,56.4%
same,Inhibition of the kinase activity of c-MET,c-MET,did not inhibit
same,IC50,IGF-1R,8 nM
same,IC50,STK22D,23 nM
same,Incidence of drug-related grade 3/4 AEs,[9],49%
same,Maximum-tolerated dose (MTD),[9]; oral,750 mg once daily
same,Dose-limiting toxicity,[11]; 600 mg once daily,grade 3 lipase increase
same,Dose-limiting toxicity,[11]; 750 mg once daily,grade 3 drug-induced liver injury
same,Posterior probability of DLT rate being in the excessive toxicity interval (≥33% to ≤100%),"[11]; 750-mg once-daily dose, BLRM",7.3%
same,Maximum-tolerated dose (MTD),"[11]; Japanese patients with ALK-rearranged tumors, oral",750 mg once daily
same,Adverse event: diarrhea,"[11]; all patients, 300 to 750 mg",75%
same,Adverse event: nausea,"[11]; all patients, 300 to 750 mg",95%
same,Adverse event: vomiting,"[11]; all patients, 300 to 750 mg",75%
same,Patients with at least one dose interruption due to AEs,"[11]; all patients, 11 patients",55%
same,Patients with at least one dose reduction due to AEs,"[11]; all patients, nine patients",45%
same,Patients reporting grade 3/4 AEs,"[11]; all patients, sixteen patients",80%
same,Patients reporting grade 3/4 AEs suspected to be drug related,"[11]; all patients, ten patients",50%
same,Grade 3/4 increased ALT suspected to be drug related,"[11]; all patients, two patients",10%
same,Patients in whom AEs led to discontinuation,"[11]; all patients, two patients",10%
C[C@@H](Oc1cc(-c2cnn(C3CCNCC3)c2)cnc1N)c1c(Cl)ccc(F)c1Cl [Crizotinib],"Gastrointestinal AEs (including nausea, diarrhea, and vomiting)",[12],39–56%
